Measured values as given in ChEMBL document CHEMBL1123503, “Synthesis and biological activity of 3-amino-5-(3,5-diamino-6-chloropyrazin-2-yl)-1,2,4-oxadiazole: an amiloride prodrug” (1986).

tested on: Rattus norvegicus; test: Compound was evaluated for diuretic activity determined by the ability to induce electrolytic excretion (K+) at a time period of 0-24 hr for dose 3 mg/kg; format: functional, Urine
Method in brief: (§1)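 Female Sprague-Dawley rats weighing 160-170 g were dosed orally at 3, 9, 27 or 81 mg/kg, housed three per cage, with three cages per dose. Urinary Na+, K+ and Cl- (mequiv × 100) and urine volume (mL) were measured over 0-5 h and 0-24 h after dosing. A placebo group was run alongside.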

Row | SMILES | Diuretic effect
1 | CN(C)c1nc(N)c(-c2nc(N)[n+](C)o2)nc1Cl.[I-] | 114
2 | C[n+]1oc(-c2nc(Cl)c(N)nc2N)nc1N.[I-] | 139

tested on: Rattus norvegicus; test: Compound was evaluated for diuretic activity determined by the ability to induce electrolytic excretion (K+) at a time period of 0-24 hr for dose 81 mg/kg; format: functional, Urine; parameters: unit: mequiv × 100; method in brief: as §1

Row | SMILES | Diuretic effect
3 | CN(C)c1nc(N)c(-c2nc(N)[n+](C)o2)nc1Cl.[I-] | 68
4 | C[n+]1oc(-c2nc(Cl)c(N)nc2N)nc1N.[I-] | 96

tested on: Rattus norvegicus; test: Compound was evaluated for diuretic activity determined by the ability to induce electrolytic excretion (K+) at a time period of 0-24 hr for dose 9 mg/kg; format: functional, Urine; method in brief: as §1

Row | SMILES | Diuretic effect
5 | CN(C)c1nc(N)c(-c2nc(N)[n+](C)o2)nc1Cl.[I-] | 97
6 | C[n+]1oc(-c2nc(Cl)c(N)nc2N)nc1N.[I-] | 92

tested on: Rattus norvegicus; test: Compound was evaluated for diuretic activity determined by the ability to induce electrolytic excretion (K+) at a time period of 0-5 hr for dose 27 mg/kg; format: functional, Urine; method in brief: as §1

Row | SMILES | Diuretic effect
7 | CN(C)c1nc(N)c(-c2nc(N)[n+](C)o2)nc1Cl.[I-] | 6
8 | C[n+]1oc(-c2nc(Cl)c(N)nc2N)nc1N.[I-] | 4

tested on: Rattus norvegicus; test: Compound was evaluated for diuretic activity determined by the ability to induce electrolytic excretion (K+) at a time period of 0-5 hr for dose 3 mg/kg; format: functional, Urine; method in brief: as §1

Row | SMILES | Diuretic effect
9 | CN(C)c1nc(N)c(-c2nc(N)[n+](C)o2)nc1Cl.[I-] | 2
10 | C[n+]1oc(-c2nc(Cl)c(N)nc2N)nc1N.[I-] | 3

tested on: Rattus norvegicus; test: Compound was evaluated for diuretic activity determined by the ability to induce electrolytic excretion (K+) at a time period of 0-5 hr for dose 81 mg/kg; format: functional, Urine; method in brief: as §1

Row | SMILES | Diuretic effect
11 | CN(C)c1nc(N)c(-c2nc(N)[n+](C)o2)nc1Cl.[I-] | 5
12 | C[n+]1oc(-c2nc(Cl)c(N)nc2N)nc1N.[I-] | 7

tested on: Rattus norvegicus; test: Compound was evaluated for diuretic activity determined by the ability to induce electrolytic excretion (K+) at a time period of 0-5 hr for dose 9 mg/kg; format: functional, Urine; method in brief: as §1

Row | SMILES | Diuretic effect
13 | CN(C)c1nc(N)c(-c2nc(N)[n+](C)o2)nc1Cl.[I-] | 2
14 | C[n+]1oc(-c2nc(Cl)c(N)nc2N)nc1N.[I-] | 2

tested on: Rattus norvegicus; test: Compound was evaluated for diuretic activity determined by the ability to induce electrolytic excretion (Na+) at a time period of 0-24 hr for dose 27 mg/kg; format: functional, Urine; method in brief: as §1

Row | SMILES | Diuretic effect
15 | CN(C)c1nc(N)c(-c2nc(N)[n+](C)o2)nc1Cl.[I-] | 299
16 | C[n+]1oc(-c2nc(Cl)c(N)nc2N)nc1N.[I-] | 389

tested on: Rattus norvegicus; test: Compound was evaluated for diuretic activity determined by the ability to induce electrolytic excretion (Na+) at a time period of 0-24 hr for dose 3 mg/kg; format: functional, Urine; method in brief: as §1

Row | SMILES | Diuretic effect
17 | CN(C)c1nc(N)c(-c2nc(N)[n+](C)o2)nc1Cl.[I-] | 185
18 | C[n+]1oc(-c2nc(Cl)c(N)nc2N)nc1N.[I-] | 281

tested on: Rattus norvegicus; test: Compound was evaluated for diuretic activity determined by the ability to induce electrolytic excretion (Na+) at a time period of 0-24 hr for dose 81 mg/kg; format: functional, Urine; method in brief: as §1

Row | SMILES | Diuretic effect
19 | CN(C)c1nc(N)c(-c2nc(N)[n+](C)o2)nc1Cl.[I-] | 389
20 | C[n+]1oc(-c2nc(Cl)c(N)nc2N)nc1N.[I-] | 433

tested on: Rattus norvegicus; test: Compound was evaluated for diuretic activity determined by the ability to induce electrolytic excretion (Na+) at a time period of 0-24 hr for dose 9 mg/kg; format: functional, Urine; method in brief: as §1

Row | SMILES | Diuretic effect
21 | CN(C)c1nc(N)c(-c2nc(N)[n+](C)o2)nc1Cl.[I-] | 224
22 | C[n+]1oc(-c2nc(Cl)c(N)nc2N)nc1N.[I-] | 296

tested on: Rattus norvegicus; test: Compound was evaluated for diuretic activity determined by the ability to induce electrolytic excretion (Na+) at a time period of 0-5 hr for dose 27 mg/kg; format: functional, Urine; method in brief: as §1

Row | SMILES | Diuretic effect
23 | CN(C)c1nc(N)c(-c2nc(N)[n+](C)o2)nc1Cl.[I-] | 100
24 | C[n+]1oc(-c2nc(Cl)c(N)nc2N)nc1N.[I-] | 104

tested on: Rattus norvegicus; test: Compound was evaluated for diuretic activity determined by the ability to induce electrolytic excretion (Na+) at a time period of 0-5 hr for dose 3 mg/kg; format: functional, Urine; method in brief: as §1

Row | SMILES | Diuretic effect
25 | CN(C)c1nc(N)c(-c2nc(N)[n+](C)o2)nc1Cl.[I-] | 55
26 | C[n+]1oc(-c2nc(Cl)c(N)nc2N)nc1N.[I-] | 17

tested on: Rattus norvegicus; test: Compound was evaluated for diuretic activity determined by the ability to induce electrolytic excretion (Na+) at a time period of 0-5 hr for dose 81 mg/kg; format: functional, Urine; method in brief: as §1

Row | SMILES | Diuretic effect
27 | CN(C)c1nc(N)c(-c2nc(N)[n+](C)o2)nc1Cl.[I-] | 154
28 | C[n+]1oc(-c2nc(Cl)c(N)nc2N)nc1N.[I-] | 135

tested on: Rattus norvegicus; test: Compound was evaluated for diuretic activity determined by the ability to induce electrolytic excretion (Na+) at a time period of 0-5 hr for dose 9 mg/kg; format: functional, Urine; method in brief: as §1

Row | SMILES | Diuretic effect
29 | CN(C)c1nc(N)c(-c2nc(N)[n+](C)o2)nc1Cl.[I-] | 60
30 | C[n+]1oc(-c2nc(Cl)c(N)nc2N)nc1N.[I-] | 79

tested on: Rattus norvegicus; test: Compound was evaluated for diuretic activity determined by the to induce electrolytic excretion (Cl-) at a time period of 0-24 hr for dose 81 mg/kg; format: functional, Urine; method in brief: as §1

Row | SMILES | Diuretic effect
31 | CN(C)c1nc(N)c(-c2nc(N)[n+](C)o2)nc1Cl.[I-] | 322

tested on: Rattus norvegicus; test: Compound was evaluated for diuretic activity determined by the ability to induce electrolytic excretion (Cl-) at a time period of 0-24 hr for dose 27 mg/kg; format: functional, Urine; method in brief: as §1

Row | SMILES | Diuretic effect
32 | CN(C)c1nc(N)c(-c2nc(N)[n+](C)o2)nc1Cl.[I-] | 209
33 | C[n+]1oc(-c2nc(Cl)c(N)nc2N)nc1N.[I-] | 277

tested on: Rattus norvegicus; test: Compound was evaluated for diuretic activity determined by the ability to induce electrolytic excretion (Cl-) at a time period of 0-24 hr for dose 3 mg/kg; format: functional, Urine; method in brief: as §1

Row | SMILES | Diuretic effect
34 | CN(C)c1nc(N)c(-c2nc(N)[n+](C)o2)nc1Cl.[I-] | 153
35 | C[n+]1oc(-c2nc(Cl)c(N)nc2N)nc1N.[I-] | 203

tested on: Rattus norvegicus; test: Compound was evaluated for diuretic activity determined by the ability to induce electrolytic excretion (Cl-) at a time period of 0-24 hr for dose 81 mg/kg; format: functional, Urine; method in brief: as §1

Row | SMILES | Diuretic effect
36 | C[n+]1oc(-c2nc(Cl)c(N)nc2N)nc1N.[I-] | 326

tested on: Rattus norvegicus; test: Compound was evaluated for diuretic activity determined by the ability to induce electrolytic excretion (Cl-) at a time period of 0-24 hr for dose 9 mg/kg; format: functional, Urine; method in brief: as §1

Row | SMILES | Diuretic effect
37 | CN(C)c1nc(N)c(-c2nc(N)[n+](C)o2)nc1Cl.[I-] | 169
38 | C[n+]1oc(-c2nc(Cl)c(N)nc2N)nc1N.[I-] | 204

tested on: Rattus norvegicus; test: Compound was evaluated for diuretic activity determined by the ability to induce electrolytic excretion (Cl-) at a time period of 0-5 hr for dose 3 mg/kg; format: functional, Urine; method in brief: as §1

Row | SMILES | Diuretic effect
39 | CN(C)c1nc(N)c(-c2nc(N)[n+](C)o2)nc1Cl.[I-] | 37
40 | C[n+]1oc(-c2nc(Cl)c(N)nc2N)nc1N.[I-] | 28

tested on: Rattus norvegicus; test: Compound was evaluated for diuretic activity determined by the ability to induce electrolytic excretion (Cl-) at a time period of 0-5 hr for dose 81 mg/kg; format: functional, Urine; method in brief: as §1

Row | SMILES | Diuretic effect
41 | CN(C)c1nc(N)c(-c2nc(N)[n+](C)o2)nc1Cl.[I-] | 95
42 | C[n+]1oc(-c2nc(Cl)c(N)nc2N)nc1N.[I-] | 95

tested on: Rattus norvegicus; test: Compound was evaluated for diuretic activity determined by the ability to induce electrolytic excretion (Cl-) at a time period of 0-5 hr for dose 9 mg/kg; format: functional, Urine; method in brief: as §1

Row | SMILES | Diuretic effect
43 | CN(C)c1nc(N)c(-c2nc(N)[n+](C)o2)nc1Cl.[I-] | 35
44 | C[n+]1oc(-c2nc(Cl)c(N)nc2N)nc1N.[I-] | 39

tested on: Rattus norvegicus; test: Compound was evaluated for diuretic activity determined by the ability to induce electrolytic excretion (K+) at a time period of 0-24 hr for dose 27 mg/kg; format: functional, Urine; method in brief: as §1

Row | SMILES | Diuretic effect
45 | CN(C)c1nc(N)c(-c2nc(N)[n+](C)o2)nc1Cl.[I-] | 62
46 | C[n+]1oc(-c2nc(Cl)c(N)nc2N)nc1N.[I-] | 89

tested on: Rattus norvegicus; test: Urine volumes was determined in Sprague-Dawley rats at time period of 0-5 hours at 27 mg/kg; format: functional
Method in brief: (§2)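 Female Sprague-Dawley rats (160-170 g) were dosed orally at 3-81 mg/kg, with a placebo group. Housing was three rats per cage and three cages per dose. Urinary Na+, K+ and Cl- (mequiv × 100) and urine volume were measured over 0-5 h and 0-24 h.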

Row | SMILES | Urine volume
47 | CN(C)c1nc(N)c(-c2nc(N)[n+](C)o2)nc1Cl.[I-] | 29 mL

tested on: Rattus norvegicus; test: Urine volumes was determined in Sprague-Dawley rats at time period of 0-5 hours at 3 mg/kg; format: functional; method in brief: as §2

Row | SMILES | Urine volume
48 | CN(C)c1nc(N)c(-c2nc(N)[n+](C)o2)nc1Cl.[I-] | 26 mL

tested on: Rattus norvegicus; test: Urine volumes was determined in Sprague-Dawley rats at time period of 0-5 hours at 81 mg/kg; format: functional; method in brief: as §2

Row | SMILES | Urine volume
49 | CN(C)c1nc(N)c(-c2nc(N)[n+](C)o2)nc1Cl.[I-] | 31 mL

tested on: Rattus norvegicus; test: Urine volumes was determined in Sprague-Dawley rats at time period of 0-5 hours at 9 mg/kg; format: functional; method in brief: as §2

Row | SMILES | Urine volume
50 | CN(C)c1nc(N)c(-c2nc(N)[n+](C)o2)nc1Cl.[I-] | 27 mL

tested on: Rattus norvegicus; test: Urine volumes in Sprague-Dawley rats was determined at time period of 0-5 hours at 3 mg/kg; format: functional; method in brief: as §1

Row | SMILES | Urine volume
51 | C[n+]1oc(-c2nc(Cl)c(N)nc2N)nc1N.[I-] | 25 mL

tested on: Rattus norvegicus; test: Urine volumes in Sprague-Dawley rats was determined at time period of 0-5 hours at 81 mg/kg; format: functional; method in brief: as §1

Row | SMILES | Urine volume
52 | C[n+]1oc(-c2nc(Cl)c(N)nc2N)nc1N.[I-] | 29 mL

tested on: Rattus norvegicus; test: Urine volumes in Sprague-Dawley rats was determined at time period of 0-5 hours at 9 mg/kg; format: functional; method in brief: as §1

Row | SMILES | Urine volume
53 | C[n+]1oc(-c2nc(Cl)c(N)nc2N)nc1N.[I-] | 25 mL

tested on: Rattus norvegicus; test: Urine volumes in Sprague-Dawley rats was determined at time period of 0-5 hours at 27 mg/kg; format: functional; method in brief: as §1

Row | SMILES | Urine volume
54 | C[n+]1oc(-c2nc(Cl)c(N)nc2N)nc1N.[I-] | 27 mL

tested on: Rattus norvegicus; test: Compound was evaluated for diuretic activity determined by the ability to induce electrolytic excretion (Cl-) at a time period of 0-5 hr for dose 27 mg/kg; format: functional, Urine; method in brief: as §1

Row | SMILES | Diuretic effect
55 | CN(C)c1nc(N)c(-c2nc(N)[n+](C)o2)nc1Cl.[I-] | 56
56 | C[n+]1oc(-c2nc(Cl)c(N)nc2N)nc1N.[I-] | 49
